# Bioassay records deposited in PubChem by several laboratories.
# An excerpt weighted towards active compounds, which were near 3.9% of everything screened.
# STAT1 activator: STAT1 signaling activation; 200,000 compounds, 2.6% hits; NIH 3T3 STAT1-luciferase reporter, IFN-gamma, luminescence; 100% = IFN-gamma alone, no compound; activation (% of control), % at 5.5 µM; AID 932;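 active = activation above the screen-wide mean activation plus 3 SD, cut at about 130% in these data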;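 also: raw ratio to IFN-gamma control signal so 100% means no change and 0% no light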
# STAT1 blocker: inhibitors of IFN-gamma induced STAT1 signaling | 200,000 compounds, 0.35% hits | inhibition, % at 5.5 µM | NIH 3T3 STAT1-luciferase reporter, luminescence;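 active = inhibition above a set limit, the mean inhibition across all tested compounds plus 3 SD, cut at about 34% in these data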;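 also: 0% = IFN-gamma with DMSO and 100% = IFN-gamma with 300 µM nifuroxazide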
# STAT3 activator: activators of IL-6 induced STAT3 signaling; U3A cells, IL-6 STAT3-luciferase reporter, luminescence; 100% = signal with IL-6 EC80 alone; activation (% of control), % at 5.6 µM; 190,000 compounds, 0.91% hits;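 active = activation above the screen-wide mean of compound activation plus 3 SD, cut at about 130% in these data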;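 also: 0% = background luminescence of wells with medium and substrate only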
#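 Material: STAT3-luciferase reporter U3A cells; Probe or stimulus: IL-6 (33 ng/mL); Incubation: compound pre-incubation 1 h before IL-6, then 6 h stimulation at 37 °C; Technique: luminescence from STAT3-driven luciferase reporter; Evaluation: % activation versus median of IL-6-stimulated wells; Controls: IL-6-only high control.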
# Pf gametocyte: inhibitors of late stage P. falciparum gametocyte viability; 150,000 compounds, 0.065% hits; inhibition, % at 10.9 µM; P. falciparum stage V gametocytes, ATP luminescence, 24 h;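 active = inhibition above the mean plus 3 SD of compounds within the control limits, set per campaign, cut at about 38% in these data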;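 also: 0% = DMSO wells and 100% = medium only without gametocytes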
# APP 5'UTR act: activates APP 5'UTR luciferase reporter; activation, % at 2 µM; 190,000 compounds, 1% hits; SH-SY5Y APP 5'UTR luciferase reporter, luminescence; zero percent = DMSO vehicle wells;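 active = activation above a set limit, based on mean plus 3 SD of controls, cut at about 140% in these data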
# NF-kB expr up: NF-kB expression increase, human neuronal cells; NF-kB reporter expression; stronger effect = higher value; fold change at 12.5 µM; 190,000 compounds, 1.6% hits; AID 1239; in the data active = fold change above about 3.3
# STAT1 act conf: STAT1 activation, confirmation assay. shares compounds with STAT1 activator. NIH 3T3 STAT1-luciferase reporter, IFN-gamma potentiation, luminescence; 100% = IFN-gamma EC80 alone, no compound. activation (% of control), % at 5.7 µM. 1,200 compounds, 97% hits. AID 1262;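 active = activation above a set limit carried over from the earlier primary STAT1 screen, cut at about 140% in these data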;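 also: simple ratio to median IFN-gamma plus DMSO wells so 0% means no light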
# NFkB act: counter-screen for STAT1 activators: NF-kappaB activation. HEK293T NF-kB luciferase reporter, TNF-alpha stimulated, luminescence; 100% = TNF-alpha with vehicle only. AID 1306. 1,200 compounds, 43% hits. shares compounds with STAT1 activator. activation (% of control), % at 5.7 µM;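 active = activation above the mean of solvent-only control wells plus 3 SD, set per campaign, cut at about 130% in these data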;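 also: TNF-alpha given at a submaximal dose yielding about 80% of full reporter signal; values are well signal over median control so 100% means no change and 0% no light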
# STAT3 act 2: counter-screen for STAT1 activators: human STAT3 activation; shares compounds with STAT1 activator; U3A cells STAT3-luciferase reporter, IL-6, luminescence; cells lack STAT1; 100 = IL-6 alone, no compound effect; activation (% of control), % at 5.7 µM; 1,200 compounds, 46% hits; AID 1316;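 active = activation above the solvent-only control well mean plus 3 SD, set per plate batch, cut at about 110% in these data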;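 also: 0% = no luminescence and 100% = median IL-6 plus DMSO wells; higher means more STAT3 reporter activation so hits are non-selective activators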
# The depositor's hits bear a star; / = not tested or not shown.
SMILES,STAT1 activator,STAT1 blocker,STAT3 activator,Pf gametocyte,APP 5'UTR act,NF-kB expr up,STAT1 act conf,NFkB act,STAT3 act 2
Cc1ccc(C(=O)Oc2oc(-c3ccco3)nc2C=Nc2ccc(Cl)cc2)cc1,166.1*,-72.2,74.7,3.8,143.2*,7.65*,199.6*,139.7*,106.0
COc1cc(O)ccc1C(=O)CCc1ccc(O)cc1,/,/,/,-9.7,/,/,/,/,/
Cc1nn(-c2ccc(C(=O)O)cc2)c(N)c1-c1ccccc1,159.5*,-65.8,108.6,10.9,125.2,4.89*,199.5*,139.8*,139.3*
Fc1cccc2sc(Nc3nc4cc5c(cc4s3)OCO5)nc12,175.3*,-84.5,115.2,-18.7,139.1*,3.52*,213.2*,140.8*,124.5*
Cc1ccccc1/C=N/NC(=O)c1sccc1C,163.0*,-71.2,89.4,8.6,69.8,4.99*,205.1*,133.5*,107.2
c1ccc2oc(-c3ccc4nc[nH]c4c3)nc2c1,151.4*,-55.7,93.2,3.7,138.1*,5.2*,205.2*,135.4*,97.2
O=C(N/N=C\c1ccc[nH]1)C1COc2ccccc2O1 (stereo not given),/,/,/,8.8,/,/,/,/,/
O=C(N/N=C\c1cccc(Cl)c1)c1n[nH]c2c1CCCC2,170.1*,-79.3,95.3,3.0,156.2*,1.65,212.4*,116.9,101.0
O=[N+]([O-])c1ccccc1N/N=C/c1ccc2c(c1)OCO2,151.6*,-60.1,108.4,-1.8,139.3*,3.01,226.4*,120.7,116.7*
COc1ccc(-c2ccnc(-c3ccc(O)cc3)n2)cc1,105.0,-5.5,95.6,-11.6,-93.0,1.13,/,/,/
CCC(=O)Nc1nc(C)c(-c2csc(Nc3ccccn3)n2)s1,156.6*,-64.1,104.8,/,48.8,1.32,160.8*,119.4,98.6
C/C(=N\O)c1sc(-c2ccccc2)nc1C,155.6*,-63.1,106.5,-6.2,177.4*,6.42*,190.2*,117.7,121.1*
CCc1cccc2c(C(=O)COC(=O)c3ccc([N+](=O)[O-])s3)c[nH]c12,77.8,24.9,97.8,/,-1.0,1.04,/,/,/
O=S(=O)(c1cccs1)N1CN(Cc2ccc(Cl)cc2)c2nc3ccccc3nc21,99.8,-5.8,99.0,/,-1.1,1.25,/,/,/
CC(C)(C)OC(=O)C[C@H]1C/C=C\C[C@H](CC(=O)NCCO)C(=O)NC[C@@H](c2ccccc2)OC1=O,/,/,/,5.8,/,/,/,/,/
CCCC[n+]1c(-c2ccc(Cl)cc2Cl)csc1Nc1ccccc1,101.5,-1.6,106.6,/,-1.9,0.66,/,/,/
CCc1nnc(NC(=O)c2ccc(S(C)(=O)=O)cc2)s1,/,/,/,4.4,/,/,/,/,/
CNc1oc(/C=C/c2ccccc2)nc1C#N,154.5*,-60.0,103.0,-19.7,112.4,5.3*,166.9*,136.2*,103.5
O=C(CSc1nc2ccc(Cl)cc2[nH]1)c1cccs1,/,/,/,8.9,/,/,/,/,/
CCOC(=O)N1CCC(=NNC(=O)c2ccc(O)cc2)CC1,102.1,-2.2,100.4,/,32.1,1.36,/,/,/
CCOC(=O)c1sc2nc(-c3cccnc3)ccc2c1N,176.3*,-85.3,92.8,-1.4,155.9*,8.16*,251.2*,140.5*,114.7*
CCc1ccc(NC(=O)c2ccc3ncsc3c2)cc1,162.1*,-69.6,109.5,/,151.5*,6.4*,203.1*,138.0*,104.7
CCOC(=O)c1sc2nc(NC(=O)C(C)(C)C)sc2c1C,156.8*,-63.4,97.2,/,126.5,0.9,202.0*,134.3*,102.1
CN(C)/C=C(\C(=O)c1ccc(F)cc1F)c1nnnn1-c1ccccc1,99.1,1.0,103.0,/,-21.1,1.01,/,/,/
O=C(O)c1cc(-c2ccc(/C=N/N3C(=O)C4C5C=CC(CC5)C4C3=O)o2)ccc1Cl (stereo not given),101.7,-3.5,102.5,/,28.8,1.2,/,/,/
SMILES,STAT1 activator,STAT1 blocker,STAT3 activator,Pf gametocyte,APP 5'UTR act,NF-kB expr up,STAT1 act conf,NFkB act,STAT3 act 2
Cc1cccc2c1-c1sc(C(=O)Nc3nccs3)cc1CO2,160.2*,-66.3,84.8,/,96.3,2.2,189.6*,127.5,93.6
CN(C)/C=C1\C(=O)N(c2ccc([N+](=O)[O-])cc2)N=C1c1ccccc1,183.6*,-92.1,117.6,5.4,30.6,1.1,173.1*,126.3,119.5*
COc1ccc(CNC(NC(=O)c2ccccc2)(C(F)(F)F)C(F)(F)F)cc1,102.4,-2.7,104.8,18.1,-1.4,1.24,/,/,/
O=C(c1ccco1)N1CCN(C(=O)c2ccccc2NS(=O)(=O)c2ccc(F)cc2)CC1,92.8,6.4,107.6,-22.5,20.4,1.03,/,/,/
c1ccc(CNc2ccc3ccccc3n2)nc1,152.8*,-55.7,80.9,-8.1,161.5*,4.7*,199.8*,107.3,91.6
Cc1nnsc1SCCNC(=O)Nc1ccc(Cl)cc1,121.8,-27.1,105.0,/,31.7,2.01,/,/,/
COc1ccccc1C(=O)NNC(=O)c1cccc(Br)c1,/,/,/,-125.5,/,/,/,/,/
COc1cc(N/N=C/c2ccccc2O)ncn1,108.4,-9.4,82.9,-24.1,-40.9,2.84,/,/,/
O=C(Nc1ccc(SC(F)F)cc1)c1ccccc1F,160.6*,-64.5,99.6,14.7,125.9,1.28,181.9*,141.7*,102.4
N#Cc1c(/N=C/c2ccc(Br)s2)sc2c1CCC2,121.5,-23.3,101.7,-22.5,25.0,1.22,/,/,/
CC(NS(=O)(=O)c1cccc(Cl)c1)C(=O)Nc1ccc(-c2nc3ccccc3s2)cc1 (stereo not given),122.7,-24.6,112.8,-1.2,46.0,1.46,/,/,/
O=C(Nc1ccn(Cc2ccc(Cl)cc2)n1)c1ccccc1,151.4*,-60.0,109.7,-10.2,46.5,2.53,151.8*,122.0,111.6*
COc1ccc(-c2csc(N3CCC(c4ccccc4)C3)n2)cc1 (stereo not given),104.2,-4.6,90.3,/,0.4,1.89,/,/,/
Cc1cccc2sc(NC(=O)c3ccc(Cl)s3)nc12,111.2,-12.3,110.5,/,18.1,1.14,/,/,/
CCN(Cc1ccccc1)C(=O)c1c(-c2ccccc2Cl)noc1C,/,/,/,-13.5,/,/,/,/,/
c1ccc(-c2nc3ccccc3s2)nc1,158.3*,-63.6,82.9,-26.7,123.3,4.66*,200.4*,120.9,101.9
